RAM network inh: inhibitors of the yeast RAM network; S. cerevisiae dse1pr::URA3 reporter, 5-FOA growth OD615, 2 d; analog-sensitive cbk1-as2 kinase mutant strain; inhibition, % at 50 µM; 1.8% of 190,000 active;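 active = inhibition above a set limit, 3 SD over mean compound inhibition, cut at about 8.4% in these data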;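 also: 0% = DMSO-only wells with no growth and 100% = 10 µM 1-NA-PP1 full growth; inhibition rescues growth on 5-FOA so higher OD means more RAM inhibition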
WT yeast gro inh: growth inhibition of WT yeast, mitochondrial fusion screen | mitochondrial fusion phenotypic screen, WT strain | inhibition, % at 10 µM | 2.1% of 190,000 active; in the data active = inhibition above about 58%; tested in S. cerevisiae
ABCG2 block: blocks JC-1 efflux by human ABCG2 transporter; AID 1325; Q9UNQ0; IgMXP3 cells, flow cytometry; inhibition, % at 6.6 µM; 0.1% of 190,000 active;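 active = inhibition above 80%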;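 also: 0% = DMSO and 100% = nicardipine control wells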
Target sequence (Q9UNQ0 whole entry, looked up): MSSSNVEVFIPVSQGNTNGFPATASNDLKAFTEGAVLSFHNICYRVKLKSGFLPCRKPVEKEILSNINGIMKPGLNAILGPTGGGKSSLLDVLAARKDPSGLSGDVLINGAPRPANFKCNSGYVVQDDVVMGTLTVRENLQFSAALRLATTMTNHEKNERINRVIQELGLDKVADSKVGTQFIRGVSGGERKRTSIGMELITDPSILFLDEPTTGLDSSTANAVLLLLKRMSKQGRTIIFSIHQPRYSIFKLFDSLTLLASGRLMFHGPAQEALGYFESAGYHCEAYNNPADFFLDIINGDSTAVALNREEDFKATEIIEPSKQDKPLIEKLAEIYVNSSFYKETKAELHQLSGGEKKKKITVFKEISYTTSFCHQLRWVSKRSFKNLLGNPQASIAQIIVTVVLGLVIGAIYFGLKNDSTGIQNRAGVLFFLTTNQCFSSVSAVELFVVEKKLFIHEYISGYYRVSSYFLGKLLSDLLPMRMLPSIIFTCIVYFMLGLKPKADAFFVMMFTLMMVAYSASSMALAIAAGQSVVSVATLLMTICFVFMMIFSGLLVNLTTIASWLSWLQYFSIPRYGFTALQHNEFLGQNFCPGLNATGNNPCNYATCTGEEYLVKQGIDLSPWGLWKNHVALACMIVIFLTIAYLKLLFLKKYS
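Incubation: cells with compound and JC-1, 10 min at 25 °C, rotating, no wash / Test system: IgMXP3 (ABCG2) plus far-red-tagged CCRF-Adr (ABCB1) cells / Compound dosing: one concentration, 6.6 µM final / Also added: JC-1 fluorescent substrate / Evaluation: efflux inhibition in percent versus controls / Detection: flow cytometry, 530 nm JC-1 signal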
Lmaj promast: inhibitors of Leishmania major promastigote growth. Leishmania major promastigotes, resazurin fluorescence viability. inhibition, % at 10 µM. 9% of 200,000 active. AID 1063; in the data active = inhibition above about 50%;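 also: promastigotes grown with compound for 44 hours at 28 °C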
ABCB1 inh: blocks JC-1 efflux by human ABCB1 transporter; P08183; CCRF-Adr cells, flow cytometry; inhibition, % at 6.6 µM; 0.067% of 190,000 active; AID 1326; in the data active = inhibition above about 40%;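 also: 0% = vehicle and 100% = reference inhibitor; higher value means more JC-1 retained so stronger ABCB1 efflux block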
* = called active by the depositor; · = no result given. Hits are enriched below; roughly 12% of the tested compounds scored in any of these assays.

SMILES | RAM network inh | WT yeast gro inh | ABCG2 block | Lmaj promast | ABCB1 inh
Oc1cccc(C(Nc2nccs2)c2ccc3cccnc3c2O)c1 (stereo not given) | 2 | -10 | -4 | 100* | -1
COc1ccc2oc(=O)c(-c3nc4ccccc4o3)cc2c1 | 0 | -4 | 1 | 98* | 0
CC(=O)CCS(=O)(=O)c1ccc(Oc2ccc(S(=O)(=O)CCC(C)=O)cc2)cc1 | 2 | -1 | 1 | 54* | 0
Cc1ccc(-n2cc(CNCCCn3ccnc3C)c(-c3ccc(F)cc3)n2)cc1 | 1 | 43 | 10 | 100* | 2
CCc1nnc(NC(=O)CSc2nnc(-c3ccc(NS(=O)(=O)c4ccccc4)cc3)o2)s1 | 2 | -6 | -10 | -2 | -2
CCN(CC)CCCN1C(=O)CSC1c1ccc([N+](=O)[O-])cc1 (stereo not given) | 1 | -5 | 0 | 76* | 0
COCCNC(=O)CN(C)S(=O)(=O)c1ccc2c(c1)OCCO2 | 1 | -1 | 1 | 0 | 0
Cc1cc(=O)[nH]c(N/N=C/c2ccc(OC(=O)c3ccco3)cc2)n1 | 2 | -19 | 4 | 13 | 0
COc1cc(OC)cc(C(=O)Nc2cccc(C(C)=O)c2)c1 | 2 | 14 | 7 | 0 | 1
Cc1ccc(S(=O)(=O)N(C)C)cc1NC(=S)NNC(=O)C(N)=O | 2 | -15 | 0 | -8 | 0
COC(=O)c1c(NC(=S)Nc2ccc(CC(=O)O)cc2)sc(C)c1C | 10* | -12 | -9 | 36 | -1
CC[n+]1c(/C=C/N(C)c2ccccc2)oc2ccc(F)cc21 | -1 | 2 | 6 | 84* | 0
O=C(O)c1cc([N+](=O)[O-])c(N2CCCC2)c([N+](=O)[O-])c1 | 3 | -7 | 0 | -3 | 0
OC1(c2cccc(F)c2)CCN(Cc2ccncc2)CC1 | 0 | 7 | 2 | 94* | 0
CN(C)CCCCOc1ccccc1-c1ccccc1 | 2 | 16 | 1 | 20 | 1
COCCOc1cc(Nc2nnc(C(F)(F)F)s2)c(Cl)cc1Cl | 3 | 14 | 2 | 63* | 0
COc1ccccc1N(C)S(=O)(=O)c1ccc(C(=O)OCC(=O)N2CCCCCC2)cc1 | 2 | -4 | 9 | 100* | 2
Clc1ccc(-c2csc(N/N=C/c3cccnc3)n2)c(Cl)c1 | 2 | 9 | 0 | -2 | 0
COc1ccc(/C(=C/Nc2cccc(Br)c2)C(C)=O)cc1OC | 1 | 6 | 9 | 17 | 1
CS(=O)(=O)c1sc2nc(-c3cccs3)cc(-c3ccccc3)c2c1N | 11* | -25 | 2 | 48 | 1
Cc1ccc(CCNC(=O)CNC(=S)N(Cc2ccccc2)Cc2cccnc2)cc1 | 1 | 1 | 3 | 7 | 2
FC(F)(F)c1ccc(Nc2nnnc3ccccc23)cc1 | 2 | 17 | 6 | 2 | 0
CN1CCN(c2ccc(Cl)cc2NC(=O)CCN2C(=O)c3ccccc3C2=O)CC1 | 0 | -5 | 7 | 77* | 0
CCN1CCN(C(=S)Nc2ccc(Cl)c(Cl)c2)CC1 | 1 | -3 | -2 | 84* | 0
O=[N+]([O-])c1cc(-n2cnnn2)ccc1N1CCC(Cc2ccccc2)CC1 | 8.9* | 52 | 6 | 8 | 1
SMILES | RAM network inh | WT yeast gro inh | ABCG2 block | Lmaj promast | ABCB1 inh
CCOC(=O)c1ccc(NC(=O)CN2C(=O)CNC2=O)cc1 | 2 | -7 | 1 | 96* | 0
O=C(/C=C/c1ccccc1)NNc1ccc(Cl)cc1 | 1 | 44 | -2 | 99* | -1
CCOc1cc(N2CCOCC2)c(OCC)cc1NC(=O)COc1ccc2ccc(=O)oc2c1 | 3 | -4 | 6 | 11 | -2
COc1ccc(CN2C(=O)CC(C(=O)NCCc3ccc(S(N)(=O)=O)cc3)SC2=Nc2ccccc2)cc1 (stereo not given) | 4 | -5 | 1 | -4 | 0
O=C(CCN1C(=O)C2C3C=CC(C3)C2C1=O)N1CCN(c2ccc([N+](=O)[O-])cc2)CC1 (stereo not given) | 0 | -6 | 8 | -10 | 1
C=CCOc1ccccc1CNCc1cccnc1 | 1 | 4 | 0 | 87* | 0
COC(=O)c1c(NC(=O)c2ccccc2[N+](=O)[O-])sc2c1CC(C)(C)NC2(C)C | 0 | 16 | 12 | 96* | 19
Cn1ncc2c(N3CCC(Cc4ccccc4)CC3)ncnc21 | 0 | 21 | 1 | 10 | 1
COc1ccc(NC(=O)COC(=O)c2c3c(nc4ccccc24)CCCC3)cc1 | 1 | 8 | 0 | 94* | 0
FC(F)(F)c1cnc(/C=C/Nc2ccccc2Cl)c(Cl)c1 | 7 | 24 | 0 | -3 | 0
NC(=O)c1cnn(-c2ccc3ccccc3c2)c1N | 1 | -12 | 5 | -14 | 1
COc1ccc(C(=O)C2CCCN(C(=O)c3ccc4cc[nH]c4c3)C2)c(C)c1 (stereo not given) | 1 | 9 | 0 | 0 | 0
CN(CCOCCOc1ccc2ccccc2c1)Cc1ccccc1 | 0 | 22 | -12 | 100* | -3
O=C(NC(=S)NNC(=O)c1cnccn1)c1ccc(F)cc1 | 4 | -4 | 5 | 100* | -1
COc1ccc(/C=C/C(=O)NC2=NCCS2)cc1OC | 2 | -8 | 1 | 5 | 0
Cc1ccc(C(C)C)c(Oc2nnnn2-c2ccccc2)c1 | 0 | 66* | 37 | 11 | 4
COc1ccccc1CN(Cc1cc2cc(C)ccc2[nH]c1=O)Cc1nnnn1Cc1ccco1 | 2 | 12 | 1 | 61* | 3
COCCN=C1Sc2nc3cc4c(cc3cc2CN1CC1CCCO1)OCO4 (stereo not given) | 4 | -9 | 9 | 4 | 2
CCSc1cnn(-c2ccccc2)c(=O)c1SCC | 1 | -18 | 5 | 23 | 2
Clc1ccc(OCCOCCN2CCc3ccccc3C2)c(Cl)c1 | -1 | 70* | 2 | 88* | 1
CC(=O)c1ccc(C)cc1OC(=O)c1cccc(F)c1 | -1 | 3 | 2 | -6 | 0
CCOC(=O)N1CCC(N2Cc3cccc(C(=O)Nc4cccc(F)c4)c3C2=O)CC1 | 3 | 8 | 20 | 20 | 19
Cc1ccc(-n2c(Cl)c(Cl)nc(Cl)c2=O)cc1 | 0 | 62 | 0 | 17 | 0
CC(C)Sc1nnc(CNC(=O)C23CC4CC(CC(C4)C2)C3)n1C1CCCCC1 | -1 | 5 | -2 | 7 | 3
Cn1c(=O)c2c(SCc3ccccn3)nc(CC(C)(C)C)nc2n(C)c1=O | 4 | 28 | 24 | 25 | 3
COc1cc(C)c(NC(c2ccccc2)c2ccccc2)cc1OC | 7 | 53 | 1 | 91* | 0
